Experimental data reported in publication PMC11290325 (Chemical Science, 2024).
Each block holds one compound with its values, some of them ahead of it. Where a SMILES comes first, the peptide text is derived from it.

What was measured:
hKeap1 = hKeap1 (Homo sapiens, UniProt Q14145); experiment: BLI binding to hKeap1; settings: Hk2 and Hk3 tested up to 100 μM
NEK7 = NEK7 (Homo sapiens, UniProt Q8TDX7); experiment: BLI binding to NEK7
PTP1B [1] = target: T1, PTP1B (Homo sapiens, UniProt P18031); experiment: Bio-Layer Interferometry; assay type: binding
T1 sequence (P18031 1-435): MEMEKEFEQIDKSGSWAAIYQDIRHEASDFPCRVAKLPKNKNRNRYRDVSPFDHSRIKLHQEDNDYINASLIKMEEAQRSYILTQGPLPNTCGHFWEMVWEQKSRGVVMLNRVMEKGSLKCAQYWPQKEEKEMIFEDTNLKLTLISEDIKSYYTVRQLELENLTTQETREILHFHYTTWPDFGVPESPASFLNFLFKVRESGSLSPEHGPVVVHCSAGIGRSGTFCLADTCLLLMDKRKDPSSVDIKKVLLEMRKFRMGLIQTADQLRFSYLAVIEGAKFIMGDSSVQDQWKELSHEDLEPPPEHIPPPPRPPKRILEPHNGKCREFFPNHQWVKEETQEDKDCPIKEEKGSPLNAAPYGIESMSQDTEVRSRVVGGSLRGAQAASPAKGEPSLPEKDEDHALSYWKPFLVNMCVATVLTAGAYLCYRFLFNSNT
Method in brief: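 Bio-layer interferometry […]. Wavelength shift and kinetic parameters were recorded. Kd was obtained by curve fitting. Cyclic peptides were made by OPA treatment of purified SPPS linear precursors.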

PTP1B [2] = target: T1, PTP1B; experiment: in vitro enzyme inhibition of PTP1B; assay type: biochemical
M13 phages = experiment: Phage infectivity; set-up: species or system M13 bacteriophage; settings: PBS pH 7.4, 20 min, room temperature
Method in brief: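 M13 phages displaying an N-terminal KGGSC pIII peptide with a factor Xa site were grown in E. coli TG1 and PEG-purified. They were then TCEP-reduced, factor Xa-digested and blocked with CBT (0.5 mM). After CBT removal and buffer exchange, they were treated with OPA at 100, 300 or 500 µM in PBS pH 7.4 for 20 min at room temperature. Titers (cfu) were measured after each stage by infecting TG1.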

hKeap1, sequence (Q14145 whole entry): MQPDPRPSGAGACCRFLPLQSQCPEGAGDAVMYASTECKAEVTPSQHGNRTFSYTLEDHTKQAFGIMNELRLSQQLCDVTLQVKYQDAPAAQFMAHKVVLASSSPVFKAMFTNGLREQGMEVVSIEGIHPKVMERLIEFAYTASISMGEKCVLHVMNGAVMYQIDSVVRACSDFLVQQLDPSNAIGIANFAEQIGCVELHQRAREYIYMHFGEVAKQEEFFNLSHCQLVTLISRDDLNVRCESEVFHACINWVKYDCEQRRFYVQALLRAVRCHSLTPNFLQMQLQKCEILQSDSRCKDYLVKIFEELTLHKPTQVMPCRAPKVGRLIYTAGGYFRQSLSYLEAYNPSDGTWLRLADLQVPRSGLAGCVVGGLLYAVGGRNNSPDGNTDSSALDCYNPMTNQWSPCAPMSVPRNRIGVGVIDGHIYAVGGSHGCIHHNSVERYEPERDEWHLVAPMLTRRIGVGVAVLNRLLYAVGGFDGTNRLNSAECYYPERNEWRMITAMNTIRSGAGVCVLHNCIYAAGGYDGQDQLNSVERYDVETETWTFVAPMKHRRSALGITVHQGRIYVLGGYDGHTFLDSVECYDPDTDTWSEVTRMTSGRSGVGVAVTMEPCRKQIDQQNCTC
NEK7, sequence (Q8TDX7 whole entry): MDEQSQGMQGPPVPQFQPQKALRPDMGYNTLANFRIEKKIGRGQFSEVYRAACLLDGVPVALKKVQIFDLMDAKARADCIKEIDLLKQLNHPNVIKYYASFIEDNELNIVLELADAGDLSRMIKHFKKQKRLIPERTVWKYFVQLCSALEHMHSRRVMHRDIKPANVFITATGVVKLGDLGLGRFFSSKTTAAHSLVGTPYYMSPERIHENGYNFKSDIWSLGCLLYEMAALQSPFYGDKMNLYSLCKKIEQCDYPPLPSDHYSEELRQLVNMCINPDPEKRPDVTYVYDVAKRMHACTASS

binding to NEK7 (in words) (NEK7): low binding capacity
Compound: CC[C@H](C)[C@@H]1NC(=O)[C@H](CC(C)C)NC(=O)[C@@H]2CCCN2C(=O)[C@H](Cc2ccccc2)NC(=O)[C@H](CC(C)C)NC(=O)[C@H](CC(C)C)NC(=O)[C@@H](NC(C)=O)CCCCn2cc3ccccc3c2SC[C@@H](C(N)=O)NC(=O)[C@H](CC(N)=O)NC1=O [N3] (HELM PEPTIDE1{[ac].[O=C([C@H](CCCCn1cc2ccccc2c1[*:3])N[*:1])[*:2]].L.L.F.P.L.I.N.C.[am]}$PEPTIDE1,PEPTIDE1,2:R3-10:R3$$$V2.0)

binding to hKeap1 (in words) (hKeap1): did not exhibit significant affinity
Compound: CC(=O)N[C@H]1CCCCn2cc3ccccc3c2SC[C@@H](C(N)=O)NC(=O)CNC(=O)[C@H](CCC(=O)O)NC(=O)CNC(=O)[C@H]([C@@H](C)O)NC(=O)[C@H](C)NC(=O)[C@H]([C@@H](C)O)NC(=O)[C@H](CCC(N)=O)NC1=O [Hk3] (HELM PEPTIDE1{[ac].[O=C([C@H](CCCCn1cc2ccccc2c1[*:3])N[*:1])[*:2]].Q.T.A.T.G.E.G.C.[am]}$PEPTIDE1,PEPTIDE1,2:R3-10:R3$$$V2.0)

binding to PTP1B (in words) (PTP1B [1]; BLI): unable to bind
Compound: Ac-KLFLHWARC-NH2 [M2_SS]

Continued, compound first:

Compound: Ac-KQTATGRGC-NH2 [Hk1_SS]
binding to hKeap1 (in words) (hKeap1): no interaction

Compound: CC(=O)N[C@H]1CCCCn2cc3ccccc3c2SC[C@@H](C(N)=O)NC(=O)[C@H](CCC(=O)O)NC(=O)CNC(=O)[C@H]([C@@H](C)O)NC(=O)[C@H](CC(=O)O)NC(=O)[C@@H]2CCCN2C(=O)[C@H](CC(=O)O)NC(=O)[C@H](CC(C)C)NC1=O [Hk2] (HELM PEPTIDE1{[ac].[O=C([C@H](CCCCn1cc2ccccc2c1[*:3])N[*:1])[*:2]].L.D.P.D.T.G.E.C.[am]}$PEPTIDE1,PEPTIDE1,2:R3-10:R3$$$V2.0)
binding to hKeap1 (in words) (hKeap1): did not exhibit significant affinity

Compound: Ac-KTFLHWRYC-NH2 [M1_SS]
Kd (PTP1B [1]): 9.2 ± 0.9 µM
reduction in affinity compared to its cyclic counterpart (PTP1B [1]; BLI, linear precursor vs cyclic M1_OPA): four-fold
IC50 (PTP1B [2]): 54.8 ± 4.21 µM

Compound: O=Cc1ccccc1C=O [OPA, ortho-phthalaldehyde]
impact on M13 phages in cfus (M13 phages; OPA concentration below 300 μM): no significant impact
reduction in infectivity compared to untreated phage supernatant (M13 phages; OPA surpassing the 500 μM threshold): over 20 fold
